Assays:
[1] = tested on: human dermal fibroblasts (HDFs); test: MTT dose response assay, HDFs in 2D and 3D PCL 96-well plates; type: cell-based; settings: HDF, 72 h, mean of three experiments ± SEM
In short: (§1)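 Accutase-detached cells seeded at 7000 (2D) or 21,000 (3D; O2-plasma-treated, ethanol-sterilized PCL fibre-mesh wells) per 180 μL. After 24 h normoxic attachment, compound added, then 72 h at 18 % O2/5 % CO2 or 1 % O2. MTT (20 μL of 5 mg/mL) 2 h; formazan dissolved in DMSO (2D 15 min, 3D 2 h shaking); absorbance background-subtracted. IC50 = 50 % MTT reduction; ≥3 experiments, 3–6 wells/concentration.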

[2] = tested on: JIMT-1 breast cancer cells; test: MTT dose response assay, JIMT-1 cells in 2D and 3D PCL 96-well plates; type: cell-based, human; settings: JIMT-1, 2D culture, hypoxia (1 % O2), 72 h, mean of three experiments ± SEM
In short: as §1

[3] = tested on: JIMT-1 cells; settings: JIMT-1, 2D cultures, normoxia, FBS-supplemented medium; cited from earlier work

## salinomycin analogue 20-ethyl carbonate-Na [SAEC]
[1]; 2D culture, hypoxia (1 % O2)
  IC50: 239 ± 6.2 nM
[1]; 2D culture, normoxia (18 % O2)
  IC50: 97.7 ± 11.8 nM
[1]; 3D culture, hypoxia (1 % O2)
  IC50: 316 ± 35.1 nM
[1]; 3D culture, normoxia (18 % O2)
  IC50: 150 ± 34.4 nM
[2]
  IC50: 80.4 ± 13.3 nM
[3]
  IC50: 90 ± 0.02 nM

Reference: paper PMC8024882 (Toxicology Reports, 2021)
